Diaph inh CS – counter-screen for diaphorase-based assays: diaphorase inhibitors and chemical oxidizers; diaphorase resazurin-to-resorufin fluorescence, NADH, 16 min; bacterial (C. kluyveri) enzyme, not human; inhibition, % at 20 µM; 190,000 compounds, 0.69% hits; AID 1217;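 active = primary screen inhibition at 20 µM above a set limit, cut at about 50% in these data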;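 also: plate controls were DMSO with full reaction for no effect and wells lacking NADH for full effect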
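System: Diaphorase enzyme from Clostridium kluyveri | Amount: Enzyme working solution with 0.14 U/mL diaphorase | Benchmarks: No-NADH positive control and DMSO neutral control | Signal: Fluorescence of resorufin formed from resazurin, Ex 544/Em 590 nm | Schedule: 16-min room-temperature incubation before reading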
Diaph act CS – activates diaphorase or chemically reduces, flagging diaphorase assay artifacts; Diaphorase/resazurin coupled assay, resorufin fluorescence, 16 min; hits give high values; 1 = vehicle wells, 0 = NADH-free wells; activation factor at 20 µM; 190,000 compounds, 0.005% hits;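 active = diaphorase activity raised at least twofold by the compound at 20 µM; inactive = activation factor below 2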
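Measured by – red resorufin fluorescence at 544/590 nm excitation/emission · Test system – Clostridium kluyveri diaphorase, purified enzyme · Incubation – reaction time 16 min, room temperature · Buffer or medium – 50 mM HEPES pH 7.4 with 4.542 mM MgCl2, 0.005% Tween 20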
Cl transport mod – modulators of human KCC2 chloride dependent transport. Q9H2X9. KCC2 cells, thallium flux FluoZin-2 fluorescence. AID 1456. 190,000 compounds, 2.2% hits. B-score of Tl+ flux slope (higher = more flux/activation; lower = inhibition) at 10 µM;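 active = thallium flux slope and its plate-corrected score both differing from the plate sample mean at a set confidence after two filtering rounds, in either direction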;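 also: slope of fluorescence scaled to starting intensity during 10 to 20 s after thallium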
ROMK primary – modulators of human ROMK potassium channel | Tet-inducible ROMK, thallium flux fluorescence; actives lie on both sides | B-score at 10 µM | AID 1918 | 130,000 compounds, 2% hits;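 active = signal ratio slope over the read window, or its plate-corrected B-score, at least 3 SD from the plate mean, either direction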;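 also: B-score of the F/F0 ratio slope over 7 to 12 s after thallium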
Target sequence (P48048 whole entry, looked up): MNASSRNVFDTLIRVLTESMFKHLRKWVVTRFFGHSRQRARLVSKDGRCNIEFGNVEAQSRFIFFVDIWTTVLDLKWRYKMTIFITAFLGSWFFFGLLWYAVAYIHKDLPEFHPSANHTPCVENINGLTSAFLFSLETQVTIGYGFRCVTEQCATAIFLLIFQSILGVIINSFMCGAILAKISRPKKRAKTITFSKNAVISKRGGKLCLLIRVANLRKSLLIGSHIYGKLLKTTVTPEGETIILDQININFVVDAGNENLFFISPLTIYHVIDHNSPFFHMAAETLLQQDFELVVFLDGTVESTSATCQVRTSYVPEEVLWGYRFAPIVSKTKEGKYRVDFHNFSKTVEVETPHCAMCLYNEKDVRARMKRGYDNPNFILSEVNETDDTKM
WT yeast gro inh – growth inhibition of WT yeast, mitochondrial fusion screen; mitochondrial fusion phenotypic screen, WT strain; inhibition, % at 10 µM; 190,000 compounds, 2.1% hits; in the data active = inhibition above about 58%; tested in S. cerevisiae
Lmaj promast – reduces viability of Leishmania major promastigotes | resazurin fluorescence viability | inhibition, % at 10 µM | 200,000 compounds, 9% hits | AID 1063; in the data active = inhibition above about 50%;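 also: promastigotes grown with compound for 44 hours at 28 °C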
Active calls of the source: *; nt = no result given. An excerpt weighted towards active compounds, which were near 12% of everything screened.

SMILES	Diaph inh CS	Diaph act CS	Cl transport mod	ROMK primary	WT yeast gro inh	Lmaj promast
COCCn1c(SCC(=O)N2CCN(c3ccccc3)CC2)nc2c(c1=O)SC(C)C2 (stereo not drawn)	nt	nt	-1.1	nt	3	nt
Cc1ccc(OCCCCN(C)Cc2ccccc2)c(Br)c1	8	0.9	0.38	-0.56	58	90*
CC1CCCC(C)N1CC(O)COCC1COc2ccccc2O1 (stereo not drawn)	-3	1	nt	nt	-15	52*
OCC1(Cc2cccc(F)c2)CCN(Cc2ccc3cccc(F)c3n2)CC1	nt	nt	0.66	-0.95	7	88*
CCCCNC(=S)Nc1cc([N+](=O)[O-])ccc1C	18	0.8	0.34	0.32	18	74*
Cc1ccc(CCN2CC(C(=O)NCCCN3CCCCCC3)CC2=O)cc1 (stereo not drawn)	-13	1.1	-0.02	nt	28	-2
CCOC(=O)c1ccc(NC(=S)NCCc2ccccc2F)cc1	17	0.8	0.73	0.28	58*	19
N/C(Cc1ccccc1)=N\OC(=O)c1cccc2ccccc12	7	0.9	nt	-1.5	81*	97*
CSc1ccccc1C(=O)C1CCCN(S(=O)(=O)N(C)C)C1 (stereo not drawn)	-16	1.2	2.6	nt	6	89*
Cc1cc(C(=O)CSc2nc(N)cc(N)n2)c(C)n1-c1cccc(C(F)(F)F)c1	24	0.8	0.74	-0.19	-3	82*
COc1ccc(C(=O)N/N=C/c2ccc(SC)cc2)cc1	-9	1.1	0.023	1.1	0	-5
Cc1nn(-c2ccc(F)cc2)c(C)c1CN1CCN(CCC(C)C)C(CCO)C1 (stereo not drawn)	-5	1.1	nt	-0.18	19	55*
Cc1ccnc(NC(=O)Nc2ccc3c(c2)OCO3)c1	10	0.9	0.85	-0.3	-5	0
COc1cc(NC(=O)Cn2nnc(-c3ccccc3N)n2)cc(OC)c1	15	0.9	-1.1	nt	0	55*
C=C(C)CNC(=S)N/N=C1\CCCCc2ccccc21	30	0.7	11*	nt	65*	99*
Cn1cnc2cc(NC(=O)c3cccs3)ccc21	-14	1.1	0.048	0.59	-4	3
CC1=NN(C(=O)c2ccc(Cn3ccc([N+](=O)[O-])n3)cc2)C(O)(C(F)(F)F)C1 (stereo not drawn)	-2	1	-0.81	-1.1	-16	-9
Cc1nc2ccc(N=NC3=C(O)CC(C)(C)CC3=O)cc2s1	14	0.9	0.57	0.11	-14	91*
COc1cccc(C(=O)Nc2nc(-c3ccccc3)c(-c3ccccc3)o2)c1	8	0.9	29*	nt	74*	6
CCN(CC)CCN(Cc1cc2ccc(C)cc2[nH]c1=O)C(=O)Nc1ccc(Cl)cc1	-24	1.2	0.0099	-0.48	3	63*
COc1ccc2cc(S(=O)(=O)NCCCN3CCOCC3)ccc2c1	16	0.8	-0.14	-1.1	-7	89*
COc1ccc(Nc2nc(-c3cccs3)nc3ccccc23)c(OC)c1	28	0.7	-1.7	1	21	41
CC(C)N1CCC(=NNc2ccc(S(=O)(=O)N3CCOCC3)cc2[N+](=O)[O-])CC1	7	0.9	0.28	nt	-9	99*
O=C(Cn1nnc(-c2ccccc2)n1)N1CCN(S(=O)(=O)c2ccc(Cl)cc2)CC1	27	0.7	nt	1	-1	37
O=C(CCl)Nc1ccc(N=Nc2ccccc2)cc1	3	1	-1.1	nt	-21	100*
SMILES	Diaph inh CS	Diaph act CS	Cl transport mod	ROMK primary	WT yeast gro inh	Lmaj promast
CCN(CC)S(=O)(=O)c1ccc(N=Nc2c(C)[nH]n(C(N)=S)c2=O)cc1	3	1	-0.028	0.27	15	2
O=C(O)c1cc(-c2ccco2)nc2ccc(Br)cc12	65*	0.3	nt	0.047	-13	-1
O=C(CCN1CCc2ccccc2CC1)c1ccc2c(c1)OCCO2	23	0.8	-0.26	-1.1	-4	89*
CC(=O)N1CCC(=NNc2ccc(S(=O)(=O)N3CCOCC3)cc2[N+](=O)[O-])CC1	17	0.8	-0.17	nt	-7	-2
Cc1ccc2c(c1)C1CN(C)CCC1N2C(=O)COc1ccccc1F (stereo not drawn)	nt	nt	-0.22	nt	nt	nt
COc1ccccc1C(=O)N1CCN(CCc2ccccc2)CC1	12	0.9	0.53	0.26	-15	-9
Cc1cc(C)n2nc(SCC(=O)c3cc(C)n(CC4CCCO4)c3C)nc2n1 (stereo not drawn)	-13	1.1	-0.55	-0.26	-7	-3
CC1CCC(C(C)C)C(OCC(O)CN2CCN(Cc3ccccc3)CC2)C1 (stereo not drawn)	11	0.9	0.4	nt	-7	93*
CNC(=S)N(Cc1cc2cc(C)cc(C)c2[nH]c1=O)C1CCCC1	28	0.7	-1.7	-1.1	22	60*
C=C(C)COc1ccc2c(CC)cc(=O)oc2c1	-12	1.1	-1.1	2.1	0	10
CCOC(=O)c1[nH]c(C)c(C(=O)OCC(=O)N2CCc3ccccc32)c1C	1	1	0.62	-0.05	2	-5
O=C(NN1C(=O)c2ccccc2NC1c1ccco1)c1ccc(Br)cc1 (stereo not drawn)	6	0.9	-1.2	-0.26	14	3
O=C(C1CCN(S(=O)(=O)c2cccc3nsnc23)CC1)N1CCCc2ccccc21	12	0.9	-4	nt	-5	8
CCN(CC1COc2ccccc2O1)C(=S)NC1CC2CCC1C2 (stereo not drawn)	19	0.8	-1.1	-1.2	67*	29
CC[n+]1ccc(C(=O)NCc2ccccc2)cc1	-7	1.1	1	0.32	-6	-7
CCCCCn1c(=NC(=O)c2ccco2)c(C(=O)OCC)cc2c(=O)n3ccccc3nc21	6	0.9	-0.44	nt	-2	49
COc1cc(N2C(=O)c3ccccc3C2=O)c(Cl)cc1C(=O)OCC(=O)N(C)C	9	0.9	0.68	1.2	-4	-3
Cc1nn(-c2ccccc2)c(C)c1/C=C/C(=O)OCC(=O)N(C)C1CCS(=O)(=O)C1 (stereo not drawn)	6	0.9	-0.47	-0.19	7	14
COc1ccc(CCNC(=O)c2ccc(Cl)cc2Cl)cc1	8	0.9	-0.037	-0.72	2	-5
COc1ccc2nc(N3C(=O)/C(=C/c4ccc(Cl)cc4)NC3=S)sc2c1	5	1	53*	nt	-7	60*
COc1cc(C(=O)N/N=C(\c2ccccc2)c2ccccn2)cc(OC)c1OC	8	0.9	-0.92	nt	3	99*
Fc1cccc(CCN2C(=S)NC[C@@H]2Cc2ccccc2)c1	24	0.8	-2.4	nt	66*	5
COc1ccc2c(Cl)c(C(=O)NCCCn3ccnc3)sc2c1	9	0.9	0.016	nt	-1	100*

Screening results deposited in PubChem BioAssay by several laboratories.
